In the library only some 2.1% were active in any assay of this set; here they are far more common.
CXCR6 inh: CXCR6 receptor inhibitors, primary screen, cell-based, beta-arrestin, luminescence, CHO-K1 PathHunter, 1536-well; AID 602244, 2012; C-X-C chemokine receptor type 6 (Homo sapiens), O00574; inhibition, % at 20 µM; 360,000 compounds, 0.36% hits; in the data active = inhibition above about 34%, passing the limit was not always enough;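 also: antagonist mode with CXCL16 agonist at 10 nM final; 0% = 10 nM CXCL16 with DMSO and 100% = unstimulated wells without agonist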
Target sequence (O00574 whole entry, looked up): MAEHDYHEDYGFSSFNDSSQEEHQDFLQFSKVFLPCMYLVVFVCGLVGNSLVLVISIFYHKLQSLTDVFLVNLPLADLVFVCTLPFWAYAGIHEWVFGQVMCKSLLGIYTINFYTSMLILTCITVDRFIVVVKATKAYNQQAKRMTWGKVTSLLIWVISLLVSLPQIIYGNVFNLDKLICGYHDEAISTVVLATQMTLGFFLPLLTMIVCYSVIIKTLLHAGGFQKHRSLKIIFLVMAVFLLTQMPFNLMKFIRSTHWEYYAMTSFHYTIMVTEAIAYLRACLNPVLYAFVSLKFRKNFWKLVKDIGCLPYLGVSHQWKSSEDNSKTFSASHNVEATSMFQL
CCR6 antag: CCR6 receptor antagonists, primary screen, cell-based, CHO-K1, luminescence, beta-arrestin, uHTS; CHO-K1 CCR6 PathHunter beta-arrestin, CCL20-stimulated; inhibition, % at 20 µM; 340,000 compounds, 0.49% hits; AID 493098, 2011;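 active = compounds whose inhibition of the agonist-driven luminescence signal at 20 µM reaches about 50%, limit read from the data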;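 also: cells stimulated with CCL20 at 14 nM final; plate controls were DMSO with CCL20 for no effect and DMSO without agonist for full effect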
APJ antag: antagonists of human apelin receptor APJ, primary screen, CHO-K1 cells, beta-arrestin complementation, luminescence | AID 2521, 2010 | inhibition, % at 20 µM | 330,000 compounds, 0.32% hits;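 active = inhibition above about 40% at 20 µM, limit read from the data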;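 also: cells challenged with 10 nM apelin-13 agonist together with compound; plate controls were apelin-13 plus DMSO wells for no effect and DMSO wells lacking apelin-13 for full effect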
APJ agonist: agonists of human apelin receptor APJ, primary screen, CHO-K1 cells, PathHunter beta-arrestin, luminescence; 330,000 compounds, 0.11% hits; P35414; 0% DMSO wells, 100% apelin; activation, % at 20 µM; AID 2520, 2010;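 active = activation more than six SD over the plate average, tested at 20 µM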;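 also: 0% = DMSO alone and 100% = apelin-13 at 10 nM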
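Material: engineered CHO-K1 APJ arrestin reporter cells; amount: 1000 CHO-K1 reporter cells seeded per well; incubation: compound stimulation 90 min at 25 °C, detection 60 min; signal: luminescent beta-gal fragment complementation, chemiluminescent substrate; read-out basis: APJ agonist activity; controls: DMSO-only wells as negative, 10 nM Apelin-13 as positive control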
HTR2A ag: mouse Htr2a agonists via beta-arrestin recruitment, primary screen, cell-based, luminescence. activation, % at 7.6 µM. CHO-K1 mHTR2A beta-arrestin complementation; percent of 30 µM serotonin response. 360,000 compounds, 0.66% hits. AID 624169, 2012;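 active = activation above a run cutoff, the mean activation of all tested compounds plus 3 SD, cut at about 14% in these data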;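 also: 0% = plate median of compound wells and 100% = 30 µM serotonin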
EBI2 antag: EBI2 receptor antagonists, beta-arrestin recruitment, primary screen, cell-based, luminescence, 7a,25-OHC stimulation, uHTS; G-protein coupled receptor 183 (Homo sapiens), P32249; 7a,25-OHC stimulated; inhibition, % at 5 µM; 360,000 compounds, 0.81% hits; in the data active = inhibition above about 38%;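 also: enzyme fragment complementation signal reports receptor beta-arrestin coupling in cells; 0% = agonist plus DMSO wells and 100% = wells without agonist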
OPRM1 ag: OPRM1 agonists via beta-arrestin recruitment, confirmation, counter-screen for mouse HTR2A agonist project, cell-based, luminescence, single concentration; shares compounds with HTR2A ag; U2OS OPRM1 beta-arrestin PathHunter; DMSO 0%, DAMGO 9.3 µM 100%; activation, % at 9.3 µM; 2,300 compounds, 5.3% hits; AID 624380, 2012;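 active = mean activation above the mean of DMSO-only wells plus 3 SD, cut at about 0.5% in these data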
HTR2A ag conf: mouse HTR2A agonists, beta-arrestin recruitment, confirmation, cell-based, luminescence, CHO-K1 PathHunter, triplicate; shares compounds with HTR2A ag; DMSO 0%, 30 µM serotonin 100%; activation, % at 7.6 µM; 2,300 compounds, 19% hits; AID 624381, 2012;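 active = mean activation across triplicates above the hit threshold derived in the original primary screen, cut at about 15% in these data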
* marks the source's active call; other numbers are inactive results.

COc1ccc(CCN2CC(C(=O)NCc3ccon3)CCC2=O)cc1 (centres undefined) was read as CXCR6 inh 10, HTR2A ag 3 and EBI2 antag 2.
O=C(CN1C(=O)c2cccnc2Oc2ccc(Cl)cc21)N1CCOCC1 was read as CXCR6 inh -7, CCR6 antag -13, APJ antag 15, APJ agonist 1, HTR2A ag 14*, EBI2 antag 3, OPRM1 ag 0 and HTR2A ag conf 2.
Cc1cc(NC(=O)CC2CCCC2)n(-c2nc3ccccc3[nH]2)n1 was read as CXCR6 inh 31, CCR6 antag 22, APJ antag 14, APJ agonist -1, HTR2A ag -1 and EBI2 antag 5.
`NC(=O)C1CCN(CC(=O)Nc2ccc3c(c2)OCCO3)CC1` gave CXCR6 inh 4, CCR6 antag 9, APJ antag -4, APJ agonist -3, HTR2A ag -2 and EBI2 antag -8.
Screening Cc1cc(C)n(CCN(C)Cc2nc(Cc3ccccc3F)no2)n1 returned CXCR6 inh -1, CCR6 antag 0, APJ antag 0, APJ agonist -3, HTR2A ag 38*, EBI2 antag 4, OPRM1 ag -1 and HTR2A ag conf -2.
Cc1ccc(S(=O)(=O)N2CCOCC2)cc1C(=O)N(C)CCOc1ccc(Cl)cc1 was read as CXCR6 inh -6, CCR6 antag 13, APJ antag 2, APJ agonist 7, HTR2A ag -3 and EBI2 antag 0.
`CCC(=O)c1ccc(OCC(=O)OCc2csc(CC(=O)Nc3ccccc3C)n2)cc1` gave CXCR6 inh 0, HTR2A ag 19*, EBI2 antag 3, OPRM1 ag -1 and HTR2A ag conf -5.
For CCOC(=O)C1CCN(S(=O)(=O)c2c(C)n(C)c(=O)n(C)c2=O)CC1 the results were CXCR6 inh -7, CCR6 antag 0, APJ antag 21, APJ agonist 0, HTR2A ag 21*, EBI2 antag -6, OPRM1 ag -1 and HTR2A ag conf -1.
COc1ccc(CC2(CO)CCN(C(C)COc3ccccc3)CC2)cc1 (centres undefined) was read as CXCR6 inh 8, CCR6 antag 18, APJ antag -12, APJ agonist -2, HTR2A ag 20*, EBI2 antag 7, OPRM1 ag 0 and HTR2A ag conf 85*.
`C(=C\c1ccccc1)/CSc1nnc(-c2ccccc2)n1Cc1ccco1` gave CXCR6 inh -1, CCR6 antag 22, APJ antag -9, APJ agonist -3, HTR2A ag -6 and EBI2 antag 22.
For Cc1[nH]n(C(C)(C)C)c(=O)c1Sc1ccc(Cl)cc1 the results were CXCR6 inh -3, CCR6 antag 3, APJ antag 3, APJ agonist -1, HTR2A ag 15*, EBI2 antag 10, OPRM1 ag 0 and HTR2A ag conf 18*.
Screening O=C(NCc1ccc(F)cc1)c1cc(C2CCCCN2C(=O)c2ccc(Cl)cc2)on1 (centres undefined) returned CXCR6 inh 6, HTR2A ag 15*, EBI2 antag 12, OPRM1 ag -1 and HTR2A ag conf -6.
`CSc1nc(SCC(=O)NCc2ccco2)c2c3c(sc2n1)COC(C)(C)C3` gave CXCR6 inh 7, CCR6 antag 9, APJ antag 5, APJ agonist 4, HTR2A ag 19*, EBI2 antag 20, OPRM1 ag -1 and HTR2A ag conf 2.
`O=S(=O)(c1ccc(OCC(O)CN2CCN(c3ccccc3)CC2)cc1)N1CCOCC1` (centres undefined) gave CXCR6 inh -5, CCR6 antag 2, APJ antag 17, APJ agonist 2, HTR2A ag 18*, EBI2 antag -22, OPRM1 ag -1 and HTR2A ag conf 83*.
Cn1cc(C(=O)c2ccc(Cl)cc2Cl)cc1C(=O)N/N=C(\N)COc1ccc(F)cc1 was read as CXCR6 inh -6, CCR6 antag -11, APJ antag -10, APJ agonist -3, HTR2A ag -5 and EBI2 antag 1.
CC1CN(S(=O)(=O)c2cc(C(=O)N3CCCCC3C)ccc2Cl)CC(C)O1 (centres undefined) was read as CXCR6 inh -3, CCR6 antag 6, APJ antag 12, APJ agonist 0, HTR2A ag 2 and EBI2 antag -1.
For Cc1cc(C)c(OCC(=O)OCC(=O)N2CCN(C(=O)c3ccco3)CC2)c(C)c1 the results were CXCR6 inh 6, CCR6 antag 17, APJ antag 6, APJ agonist -7, HTR2A ag 19*, EBI2 antag -3, OPRM1 ag 0 and HTR2A ag conf -5.
Screening COc1cc(OC)cc(-c2c(-c3ccsc3)c3cc(Br)ccc3n2C)c1 returned CXCR6 inh 6, CCR6 antag 14, APJ antag -22, APJ agonist 1, HTR2A ag 15*, EBI2 antag 1, OPRM1 ag 0 and HTR2A ag conf -2.
Screening O=C(CC1CS(=O)(=O)CC1CC(=O)Oc1ccccc1F)Oc1ccccc1F (centres undefined) returned CXCR6 inh 4, CCR6 antag 9, APJ antag -24, APJ agonist -1, HTR2A ag 16*, EBI2 antag 15, OPRM1 ag 0 and HTR2A ag conf -2.
CC12CCC(=O)N1C(C(=O)NNC(=O)c1ccccc1F)CS2 (centres undefined) was read as CXCR6 inh 7, CCR6 antag -4, APJ antag -47, APJ agonist -2, HTR2A ag 1 and EBI2 antag -5.
